This is an account of results in ChEMBL document CHEMBL4371044, “Celastrol Promotes Weight Loss in Diet-Induced Obesity by Inhibiting the Protein Tyrosine Phosphatases PTP1B and TCPTP in the Hypothalamus” (J Med Chem, 2018).

The target in experiment [1] is T1, Tyrosine-protein phosphatase non-receptor type 1 (Homo sapiens) (UniProt P18031).
T1 sequence (whole entry): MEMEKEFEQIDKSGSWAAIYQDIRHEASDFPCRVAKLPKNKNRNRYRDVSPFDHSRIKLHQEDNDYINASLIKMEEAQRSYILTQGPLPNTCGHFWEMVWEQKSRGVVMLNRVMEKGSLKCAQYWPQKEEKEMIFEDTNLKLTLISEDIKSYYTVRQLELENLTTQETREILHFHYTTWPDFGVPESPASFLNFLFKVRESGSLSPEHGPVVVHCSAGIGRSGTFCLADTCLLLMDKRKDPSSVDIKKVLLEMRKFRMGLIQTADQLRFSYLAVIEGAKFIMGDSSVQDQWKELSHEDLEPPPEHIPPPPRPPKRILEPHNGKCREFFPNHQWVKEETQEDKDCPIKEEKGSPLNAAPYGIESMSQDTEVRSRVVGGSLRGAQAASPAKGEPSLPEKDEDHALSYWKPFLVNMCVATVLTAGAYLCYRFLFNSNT
The experiment in a line: Inhibition of human N-terminal His6-tagged PTP1B catalytic domain (1 to 298 residues) expressed in Escherichia coli strain Rosetta2 (DE3) up to 500 uM using pNPP as substrate preincubated for 10 mins followed by substrate addition and measured after 10 mins by […].

Experiment [2] addresses T2, Tyrosine-protein phosphatase non-receptor type 2 (Homo sapiens) (UniProt P17706).
T2 sequence (whole entry): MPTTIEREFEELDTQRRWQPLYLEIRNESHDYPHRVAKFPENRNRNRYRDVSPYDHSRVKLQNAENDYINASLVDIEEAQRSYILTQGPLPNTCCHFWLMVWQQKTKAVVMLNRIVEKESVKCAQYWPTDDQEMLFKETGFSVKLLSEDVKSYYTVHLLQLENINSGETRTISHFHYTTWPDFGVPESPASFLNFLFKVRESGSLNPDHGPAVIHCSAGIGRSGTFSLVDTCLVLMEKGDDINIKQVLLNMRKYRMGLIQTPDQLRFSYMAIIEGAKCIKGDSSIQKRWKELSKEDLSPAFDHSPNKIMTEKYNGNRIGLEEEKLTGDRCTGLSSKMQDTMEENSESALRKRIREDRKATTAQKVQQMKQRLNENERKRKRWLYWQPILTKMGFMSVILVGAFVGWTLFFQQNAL
Put plainly: Inhibition of human N-terminal His6-tagged TCPTP catalytic domain (1 to 296 residues) expressed in Escherichia coli strain Rosetta2 (DE3) up to 500 uM using pNPP as substrate preincubated for 10 mins followed by substrate addition and measured after 10 mins by […].

Experiment [3] deals with T1, Tyrosine-protein phosphatase non-receptor type 1 (Homo sapiens). Put plainly: Inhibition of human N-terminal His6-tagged PTP1B catalytic domain (1 to 393 residues) expressed in Escherichia coli strain Rosetta2 (DE3) using DiFMUP as substrate preincubated for 10 mins followed by substrate addition and measured after 10 mins in presence of 0.05% Tween20 by fluorescence assay. The method in brief:
(§1)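 DiFMUP IC50 assay (1 nM enzyme, 10 min preincubation, substrate at Km, 37 °C, ex 358/em 455 nm), repeated as an aggregation check under three altered conditions: 10-fold enzyme (10 nM), 0.05% Tween 20, or 0.1 mg/mL BSA in buffer.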

The target of experiment [4] is T3, Tyrosine-protein phosphatase non-receptor type 1 (Homo sapiens, UniProt P18031).
T3 sequence (P18031 whole entry): T1 sequence (whole entry)
Put plainly: Binding affinity to human N-terminal His6-tagged PTP1B catalytic domain (1 to 298 residues) expressed in Escherichia coli strain Rosetta2 (DE3) by switch sense technology based assay. The method in brief: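 switchSENSE, fluorescence proximity mode: PTP1B1−298 immobilized on chip, analyte injected at increasing concentrations up to 100 μM at 100 μL/min in PE40 buffer (10 mM phosphate pH 7.4, 40 mM NaCl, 50 μM EGTA/EDTA, 0.05% Tween 20). Buffer rinse for dissociation, recorded at the three highest concentrations; kon, koff, KD fitted.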

Experiment [5] relates to Mus musculus. Put plainly: Antiobesity activity in high fat diet-induced obese Ptpn1fl/fl/Ptpn2fl/fl null C57BL/6 mouse assessed as reduction in body weight at 100 ug/kg, ip for 10 consecutive days. The format is functional, organism-based. The method in brief: (§2)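 Male Ptpn1fl/fl, Ptpn2fl/fl or double-floxed mice: chow 8 weeks, then high-fat diet (45% energy from fat) 12 weeks. Bilateral intra-ARC stereotaxic injection of rAAV-CMV-Cre-GFP or rAAV-CMV-GFP, 100 nL/side. After 2 weeks recovery, vehicle or 100 μg/kg ip daily at 6 pm for 10 days; body weight tracked; two-way repeated-measures ANOVA with Tukey test; means ± SEM.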

Experiment [6] addresses Receptor-type tyrosine-protein phosphatase epsilon (Homo sapiens, UniProt P23469). Put plainly: Inhibition of human PTPRE (107 to 707 residues) expressed in Escherichia coli strain BL21(DE3) using DiFMUP as substrate preincubated for 10 mins followed by substrate addition and measured after 10 mins by fluorescence assay. The method in brief:
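Selectivity panel on enzymes expressed in E. coli BL21(DE3), purified by nickel affinity then size exclusion. DiFMUP fluorescence assay run as for PTP1B/TCPTP, with per-enzyme conditions in a supplementary table; nonlinear regression for IC50; three independent experiments.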

Experiment [7] addresses T4, Tyrosine-protein phosphatase non-receptor type 2 (Homo sapiens, UniProt P17706).
T4 sequence (P17706 whole entry): T2 sequence (whole entry)
Put plainly: Inhibition of human N-terminal His6-tagged TCPTP catalytic domain (1 to 336 residues) expressed in Escherichia coli strain Rosetta2 (DE3) using DiFMUP as substrate preincubated for 10 mins followed by substrate addition and measured after 10 mins by fluorescence assay. Put shortly:
(§3)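 Tag-cleaved, SEC-purified enzyme at 1 nM, preincubated 10 min with compound at 15 concentrations from 0–500 μM (5% DMSO final) in 25 mM Bis-Tris propane pH 7.5, 50 mM NaCl, 2 mM EDTA. DiFMUP added at each construct's Km (10, 7, 10, 9 μM for PTP1B1−298, PTP1B1−393, TCPTP1−296, TCPTP1−336). Read ex 358/em 455 nm continuously 10 min at 37 °C; triplicate; log(inhibitor)-response fit.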

For experiment [8], the system named is Mus musculus. The experiment in a line: Antiobesity activity in high fat diet-induced obese Ptpn2fl/fl null C57BL/6 mouse assessed as hypophagia at 100 ug/kg, ip for 10 consecutive days. The format is functional, organism-based.
For experiment [9], the target named is T1, Tyrosine-protein phosphatase non-receptor type 1 (Homo sapiens). Put plainly: Inhibition of human N-terminal His6-tagged PTP1B catalytic domain (1 to 393 residues) expressed in Escherichia coli strain Rosetta2 (DE3) using DiFMUP as substrate preincubated for 10 mins followed by substrate addition and measured after 10 mins in presence of 0.1 mg/ml BSA by fluorescence assay. The method in brief:
as §1

For experiment [10], the target named is T4, Tyrosine-protein phosphatase non-receptor type 2. Put plainly: Inhibition of human N-terminal His6-tagged TCPTP catalytic domain (1 to 296 residues) expressed in Escherichia coli strain Rosetta2 (DE3) using DiFMUP as substrate preincubated for 10 mins followed by substrate addition and measured after 10 mins by fluorescence assay. Put shortly:
as §3

For experiment [11], the system named is Mus musculus. Put plainly: Antiobesity activity in high fat diet-induced obese Ptpn2fl/fl null C57BL/6 mouse assessed as reduction in body weight at 100 ug/kg, ip for 10 consecutive days. In kind it is functional, organism-based. The method in brief: as §2
The target of experiment [12] is T2, Tyrosine-protein phosphatase non-receptor type 2 (Homo sapiens). The experiment in a line: Inhibition of human N-terminal His6-tagged TCPTP catalytic domain (1 to 296 residues) expressed in Escherichia coli strain Rosetta2 (DE3) by NMR spectroscopy.

SMILES strings stand for the structures. Active and inactive are the calls of the source. The rule behind the calls is not given here. Where only a bound is given, the exact number is not on record here.

Sequence of Receptor-type tyrosine-protein phosphatase epsilon (P23469 whole entry, the tested form may be a part): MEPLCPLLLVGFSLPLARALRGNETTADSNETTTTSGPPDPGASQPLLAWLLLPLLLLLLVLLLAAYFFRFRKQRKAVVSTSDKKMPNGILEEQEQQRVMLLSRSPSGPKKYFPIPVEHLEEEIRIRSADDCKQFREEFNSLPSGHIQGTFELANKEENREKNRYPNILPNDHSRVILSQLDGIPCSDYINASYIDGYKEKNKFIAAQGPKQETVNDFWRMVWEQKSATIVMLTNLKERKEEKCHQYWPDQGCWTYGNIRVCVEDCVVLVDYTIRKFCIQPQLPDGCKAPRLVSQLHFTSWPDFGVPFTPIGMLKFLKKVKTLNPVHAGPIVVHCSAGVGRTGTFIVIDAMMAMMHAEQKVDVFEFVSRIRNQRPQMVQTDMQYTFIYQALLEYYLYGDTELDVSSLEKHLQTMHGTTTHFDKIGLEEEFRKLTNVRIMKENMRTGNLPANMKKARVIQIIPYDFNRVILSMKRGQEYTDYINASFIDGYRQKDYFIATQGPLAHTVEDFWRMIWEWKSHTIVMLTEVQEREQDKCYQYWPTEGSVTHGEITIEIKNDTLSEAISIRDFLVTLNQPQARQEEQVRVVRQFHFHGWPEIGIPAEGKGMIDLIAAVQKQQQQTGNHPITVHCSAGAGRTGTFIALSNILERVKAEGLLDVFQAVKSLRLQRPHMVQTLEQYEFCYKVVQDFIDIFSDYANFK

Regarding `CC1=C(O)C(=O)C=C2C1=CC=C1[C@@]2(C)CC[C@@]2(C)[C@@H]3C[C@](C)(C(=O)O)CC[C@]3(C)CC[C@]12C` [CELASTROL], the inhibition entry (in experiment [1]; in experiment [2]; in experiment [3]; with Mus musculus [8]; in experiment [9]) was “Active” in each case. Also, the dissociation constant (Kd) (usually a measure of binding affinity in units of concentration) in experiment [4] was 6.08 µM. Further, the outcome (with Mus musculus [5]; in the experiment with Mus musculus [11]; in [12]) was Active. Besides, the concentration for half-maximal inhibition (IC50) (usually the concentration that inhibits the measured activity by half) in [6] was greater than 500 µM; in experiment [7] it was 18.8 µM; in [10], 23 µM.
